Reference: ChEMBL document CHEMBL4118021, “Studies of TAK1-centered polypharmacology with novel covalent TAK1 inhibitors” (Bioorg Med Chem, 2017)
One block for each compound: values may come before it. The source made the active and inactive calls. The rule behind the calls is not given here.

Tests used:
[1] = target: Translocon-associated protein subunit delta (Homo sapiens) (UniProt P51571); assay: Binding affinity to SSR4 in human NCI-H23 cells at 1 uM by mass spectrometry based pull down assay; assay type: cell-based
Plastin-2 (Homo sapiens) = Plastin-2 (Homo sapiens) (UniProt P13796); assay: Binding affinity to LCP1 in human NCI-H358 cells at 1 uM by mass spectrometry based pull down assay; assay type: cell-based
[2] = target: WD repeat and HMG-box DNA-binding protein 1 (Homo sapiens) (UniProt O75717); assay: Binding affinity to WDHD1 in human NCI-H358 cells at 1 uM by mass spectrometry based pull down assay; assay type: cell-based
[3] = target: DNA replication licensing factor MCM6 (Homo sapiens) (UniProt Q14566); assay: Binding affinity to MCM6 in human NCI-H23 cells at 1 uM by mass spectrometry based pull down assay; assay type: cell-based
[4] = target: Mitogen-activated protein kinase 3 (Homo sapiens) (UniProt P27361); assay: Binding affinity to MAPK3 in human NCI-H23 cells at 1 uM by mass spectrometry based pull down assay; assay type: cell-based
[5] = target: Transmembrane protein 263 (Homo sapiens) (UniProt Q8WUH6); assay: Binding affinity to TMEM263 in human NCI-H23 cells at 1 uM by mass spectrometry based pull down assay; assay type: cell-based
[6] = target: Thymidylate synthase (Homo sapiens) (UniProt P04818); assay: Binding affinity to TYMS in human NCI-H23 cells at 1 uM by mass spectrometry based pull down assay; assay type: cell-based
[7] = target: Probable ATP-dependent RNA helicase DDX6 (Homo sapiens) (UniProt P26196); assay: Binding affinity to DDX6 in human NCI-H23 cells at 1 uM by mass spectrometry based pull down assay; assay type: cell-based
[8] = target: Bifunctional glutamate/proline--tRNA ligase (Homo sapiens) (UniProt P07814); assay: Binding affinity to EPRS in human NCI-H358 cells at 1 uM by mass spectrometry based pull down assay; assay type: cell-based
NCI-H23 = assay: Binding affinity to NDUFS3 in human NCI-H23 cells at 1 uM by mass spectrometry based pull down assay; assay type: cell-based
[9] = target: T1, 80S Ribosome (Homo sapiens) (UniProt P08865+P42677+P62753+P15880+P23396+P61247+P62701+P22090+P46782+P62081+P62241+P46781+P46783+P62280+P25398+P62277+P62263+P62841+P62244+P62249+P08708+P62269+P39019+P60866+P63220+P62266+P62847+P62851+P62854+P62979+P62857+P62273+P62861+P39023+P36578+P46777+Q02878+P18124+P62424+P62917+P32969+P27635+P62906+P62913+P30050+P26373+P40429+P50914+P61313+P18621+Q07020+Q02543+P84098+P46778+P35268+P62829+P62750+P83731+P61254+P61353+P46776+P46779+P47914+P62888+P62899+P62910+P49207+P42766+P18077+Q9Y3U8+P83881+P61927+P61513+P63173+P62891+P62945+P05388+P05386); assay: Binding affinity to RPS23 in human NCI-H358 cells at 1 uM by mass spectrometry based pull down assay; assay type: cell-based
[10] = target: T1, 80S Ribosome (Homo sapiens); assay: Binding affinity to RPS5 in human NCI-H23 cells at 1 uM by mass spectrometry based pull down assay; assay type: cell-based
[11] = target: T1, 80S Ribosome (Homo sapiens); assay: Binding affinity to RPS26 in human NCI-H358 cells at 1 uM by mass spectrometry based pull down assay; assay type: cell-based
[12] = target: Coatomer subunit beta (Homo sapiens) (UniProt P53618); assay: Binding affinity to COPB1 in human NCI-H23 cells at 1 uM by mass spectrometry based pull down assay; assay type: cell-based
[13] = target: Glutamine--fructose-6-phosphate aminotransferase [isomerizing] 1 (Homo sapiens) (UniProt Q06210); assay: Binding affinity to GFPT1 in human NCI-H23 cells at 1 uM by mass spectrometry based pull down assay; assay type: cell-based
[14] = target: Deoxyribose-phosphate aldolase (Homo sapiens) (UniProt Q9Y315); assay: Binding affinity to DERA in human NCI-H358 cells at 1 uM by mass spectrometry based pull down assay; assay type: cell-based
[15] = target: Acidic leucine-rich nuclear phosphoprotein 32 family member A (Homo sapiens) (UniProt P39687); assay: Binding affinity to ANP32A in human NCI-H23 cells at 1 uM by mass spectrometry based pull down assay; assay type: cell-based
[16] = target: U5 small nuclear ribonucleoprotein 200 kDa helicase (Homo sapiens) (UniProt O75643); assay: Binding affinity to SNRNP200 in human NCI-H23 cells at 1 uM by mass spectrometry based pull down assay; assay type: cell-based
[17] = target: Thymidine kinase, cytosolic (Homo sapiens) (UniProt P04183); assay: Binding affinity to TK1 in human NCI-H358 cells at 1 uM by mass spectrometry based pull down assay; assay type: cell-based
[18] = target: RuvB-like 1 (Homo sapiens) (UniProt Q9Y265); assay: Binding affinity to RUVBL1 in human NCI-H358 cells at 1 uM by mass spectrometry based pull down assay; assay type: cell-based
[19] = target: Thioredoxin reductase 1, cytoplasmic (Homo sapiens) (UniProt Q16881); assay: Binding affinity to TXNRD1 in human NCI-H358 cells at 1 uM by mass spectrometry based pull down assay; assay type: cell-based
[20] = target: GTP-binding protein Rheb (Homo sapiens) (UniProt Q15382); assay: Binding affinity to RHEB in human NCI-H358 cells at 1 uM by mass spectrometry based pull down assay; assay type: cell-based
Filamin-B (Homo sapiens) = Filamin-B (Homo sapiens) (UniProt O75369); assay: Binding affinity to FLNB in human NCI-H358 cells at 1 uM by mass spectrometry based pull down assay; assay type: cell-based
[21] = target: Serine/threonine-protein kinase MARK2 (Homo sapiens) (UniProt Q7KZI7); assay: Inhibition of MARK2 in human SKCO1 cells at 1 uM after 4 hrs using biotin labeled EVAVKIIDK probe by mass-spectrometric analysis relative to control; assay type: cell-based
[22] = target: Tyrosine-protein kinase Fer (Homo sapiens) (UniProt P16591); assay: Inhibition of FER in human SKCO1 cells at 1 uM after 4 hrs using biotin labeled TSVAVKTCKEDLPQELK probe by mass-spectrometric analysis relative to control; assay type: cell-based
[23] = target: Mitogen-activated protein kinase kinase kinase 11 (Homo sapiens) (UniProt Q16584); assay: Inhibition of MLK3 in human SKCO1 cells at 1 uM after 4 hrs using biotin labeled DLKSNNILLLQPIESDDMEHK probe by mass-spectrometric analysis relative to control; assay type: cell-based
[24] = target: Dual specificity mitogen-activated protein kinase kinase 2 (Homo sapiens) (UniProt P36507); assay: Inhibition of full length human MEK2 (1 to 400 residues) expressed in mammalian expression system assessed as enzyme activity at 1 uM by KINOMEScan assay relative to control; design: scale not given: the % may be the effect or the level left
How it was run: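 In vitro ATP-site competition binding assay (KinomeScan) across a panel of 456 kinases. Compound was tested at 1 and 10 μM. The read-out is the binding inhibition score relative to control.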

Deoxyribose-phosphate aldolase (Homo sapiens), sequence (Q9Y315 whole entry): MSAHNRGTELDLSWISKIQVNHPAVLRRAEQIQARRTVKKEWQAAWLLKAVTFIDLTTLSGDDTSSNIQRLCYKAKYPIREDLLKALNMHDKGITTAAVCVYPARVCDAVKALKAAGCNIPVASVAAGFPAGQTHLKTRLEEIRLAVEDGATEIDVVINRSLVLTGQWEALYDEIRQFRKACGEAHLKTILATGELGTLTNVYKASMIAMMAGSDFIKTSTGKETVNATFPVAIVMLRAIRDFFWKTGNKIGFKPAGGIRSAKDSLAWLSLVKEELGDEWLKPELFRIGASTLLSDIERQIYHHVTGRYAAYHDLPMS
Bifunctional glutamate/proline--tRNA ligase (Homo sapiens), sequence (P07814 whole entry): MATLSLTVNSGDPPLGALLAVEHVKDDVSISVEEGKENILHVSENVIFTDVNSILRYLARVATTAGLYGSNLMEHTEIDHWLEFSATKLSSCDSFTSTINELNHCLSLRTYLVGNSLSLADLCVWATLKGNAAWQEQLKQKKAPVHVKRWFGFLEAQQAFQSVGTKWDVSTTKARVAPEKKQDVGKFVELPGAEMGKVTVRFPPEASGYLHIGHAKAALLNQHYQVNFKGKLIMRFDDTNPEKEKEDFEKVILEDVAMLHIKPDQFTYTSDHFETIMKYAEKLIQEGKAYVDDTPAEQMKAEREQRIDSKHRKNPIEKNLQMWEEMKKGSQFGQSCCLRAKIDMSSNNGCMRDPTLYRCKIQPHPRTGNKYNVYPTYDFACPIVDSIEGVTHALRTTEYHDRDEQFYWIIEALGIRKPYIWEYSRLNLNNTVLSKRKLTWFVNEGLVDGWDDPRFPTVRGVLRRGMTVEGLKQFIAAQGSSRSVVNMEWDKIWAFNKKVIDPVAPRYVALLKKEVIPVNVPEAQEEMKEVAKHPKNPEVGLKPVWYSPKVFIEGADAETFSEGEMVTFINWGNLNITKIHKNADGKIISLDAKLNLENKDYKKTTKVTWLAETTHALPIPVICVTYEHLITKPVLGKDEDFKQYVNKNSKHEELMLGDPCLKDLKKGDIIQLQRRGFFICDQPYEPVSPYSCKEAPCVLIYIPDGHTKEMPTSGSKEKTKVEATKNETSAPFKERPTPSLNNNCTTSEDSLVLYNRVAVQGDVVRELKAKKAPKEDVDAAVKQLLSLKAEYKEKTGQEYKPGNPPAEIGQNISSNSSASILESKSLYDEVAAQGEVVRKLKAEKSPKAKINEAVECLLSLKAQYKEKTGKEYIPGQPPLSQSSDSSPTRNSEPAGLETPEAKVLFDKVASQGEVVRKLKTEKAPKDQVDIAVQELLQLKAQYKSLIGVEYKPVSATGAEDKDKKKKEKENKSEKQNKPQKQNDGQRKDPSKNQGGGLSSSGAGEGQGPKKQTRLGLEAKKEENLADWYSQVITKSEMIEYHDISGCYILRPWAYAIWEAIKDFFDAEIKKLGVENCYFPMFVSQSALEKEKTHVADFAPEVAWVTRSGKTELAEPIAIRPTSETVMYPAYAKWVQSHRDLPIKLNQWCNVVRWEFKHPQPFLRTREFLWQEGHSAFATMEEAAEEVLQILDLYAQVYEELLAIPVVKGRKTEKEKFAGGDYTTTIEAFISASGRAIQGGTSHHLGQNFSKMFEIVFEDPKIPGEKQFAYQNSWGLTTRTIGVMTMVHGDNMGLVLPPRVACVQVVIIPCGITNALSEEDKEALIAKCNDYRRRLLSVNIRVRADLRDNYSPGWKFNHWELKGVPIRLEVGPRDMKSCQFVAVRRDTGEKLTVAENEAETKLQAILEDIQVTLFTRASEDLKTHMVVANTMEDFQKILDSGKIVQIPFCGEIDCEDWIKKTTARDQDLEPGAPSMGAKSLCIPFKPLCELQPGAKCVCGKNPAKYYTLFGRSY
WD repeat and HMG-box DNA-binding protein 1 (Homo sapiens), sequence (O75717 whole entry): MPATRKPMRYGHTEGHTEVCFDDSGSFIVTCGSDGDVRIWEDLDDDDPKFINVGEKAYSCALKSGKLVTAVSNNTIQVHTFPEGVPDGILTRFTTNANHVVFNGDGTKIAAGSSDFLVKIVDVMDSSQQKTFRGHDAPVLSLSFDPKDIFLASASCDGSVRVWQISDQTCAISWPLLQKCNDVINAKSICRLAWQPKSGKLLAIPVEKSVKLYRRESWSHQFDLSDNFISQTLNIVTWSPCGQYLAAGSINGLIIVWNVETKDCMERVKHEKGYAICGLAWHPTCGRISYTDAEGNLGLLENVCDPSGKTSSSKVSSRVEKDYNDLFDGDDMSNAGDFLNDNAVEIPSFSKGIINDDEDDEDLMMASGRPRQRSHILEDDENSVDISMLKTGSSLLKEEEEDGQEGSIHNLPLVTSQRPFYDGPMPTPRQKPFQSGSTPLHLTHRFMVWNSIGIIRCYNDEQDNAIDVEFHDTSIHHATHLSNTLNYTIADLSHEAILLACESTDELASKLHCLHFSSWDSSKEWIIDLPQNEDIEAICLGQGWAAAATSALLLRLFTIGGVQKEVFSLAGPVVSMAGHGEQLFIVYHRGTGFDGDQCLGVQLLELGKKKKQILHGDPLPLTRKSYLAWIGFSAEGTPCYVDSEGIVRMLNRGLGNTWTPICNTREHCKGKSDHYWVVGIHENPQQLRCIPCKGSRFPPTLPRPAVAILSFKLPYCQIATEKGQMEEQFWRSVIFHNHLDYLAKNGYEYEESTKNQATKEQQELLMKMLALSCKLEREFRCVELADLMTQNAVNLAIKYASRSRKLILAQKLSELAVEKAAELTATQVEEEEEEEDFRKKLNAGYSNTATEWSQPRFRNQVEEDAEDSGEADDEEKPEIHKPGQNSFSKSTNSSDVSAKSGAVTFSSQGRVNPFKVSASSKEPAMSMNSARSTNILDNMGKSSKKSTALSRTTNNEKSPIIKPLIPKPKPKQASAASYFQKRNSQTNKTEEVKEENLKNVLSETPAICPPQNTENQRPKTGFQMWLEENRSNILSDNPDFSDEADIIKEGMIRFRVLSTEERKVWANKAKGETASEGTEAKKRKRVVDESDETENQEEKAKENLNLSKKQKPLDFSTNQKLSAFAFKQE
GTP-binding protein Rheb (Homo sapiens), sequence (Q15382 whole entry): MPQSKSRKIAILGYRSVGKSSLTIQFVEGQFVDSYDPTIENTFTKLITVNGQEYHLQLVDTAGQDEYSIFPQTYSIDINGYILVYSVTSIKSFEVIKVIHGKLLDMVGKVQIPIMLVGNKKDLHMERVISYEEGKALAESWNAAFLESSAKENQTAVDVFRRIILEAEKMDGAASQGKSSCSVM
Thymidylate synthase (Homo sapiens), sequence (P04818 2-313 limits assumed): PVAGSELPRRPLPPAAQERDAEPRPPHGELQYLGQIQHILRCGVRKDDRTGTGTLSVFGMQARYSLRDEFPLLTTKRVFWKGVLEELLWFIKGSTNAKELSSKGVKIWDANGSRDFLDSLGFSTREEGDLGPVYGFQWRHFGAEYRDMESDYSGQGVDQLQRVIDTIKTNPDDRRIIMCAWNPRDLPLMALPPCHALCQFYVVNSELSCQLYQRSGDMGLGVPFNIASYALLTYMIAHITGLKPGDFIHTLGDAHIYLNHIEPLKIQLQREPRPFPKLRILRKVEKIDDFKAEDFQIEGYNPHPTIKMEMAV
Translocon-associated protein subunit delta (Homo sapiens), sequence (P51571 whole entry): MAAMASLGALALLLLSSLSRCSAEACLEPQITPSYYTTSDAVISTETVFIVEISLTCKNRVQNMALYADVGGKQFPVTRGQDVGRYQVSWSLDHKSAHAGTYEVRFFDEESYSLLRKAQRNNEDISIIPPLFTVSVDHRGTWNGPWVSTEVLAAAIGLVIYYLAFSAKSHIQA
Plastin-2 (Homo sapiens), sequence (P13796 whole entry): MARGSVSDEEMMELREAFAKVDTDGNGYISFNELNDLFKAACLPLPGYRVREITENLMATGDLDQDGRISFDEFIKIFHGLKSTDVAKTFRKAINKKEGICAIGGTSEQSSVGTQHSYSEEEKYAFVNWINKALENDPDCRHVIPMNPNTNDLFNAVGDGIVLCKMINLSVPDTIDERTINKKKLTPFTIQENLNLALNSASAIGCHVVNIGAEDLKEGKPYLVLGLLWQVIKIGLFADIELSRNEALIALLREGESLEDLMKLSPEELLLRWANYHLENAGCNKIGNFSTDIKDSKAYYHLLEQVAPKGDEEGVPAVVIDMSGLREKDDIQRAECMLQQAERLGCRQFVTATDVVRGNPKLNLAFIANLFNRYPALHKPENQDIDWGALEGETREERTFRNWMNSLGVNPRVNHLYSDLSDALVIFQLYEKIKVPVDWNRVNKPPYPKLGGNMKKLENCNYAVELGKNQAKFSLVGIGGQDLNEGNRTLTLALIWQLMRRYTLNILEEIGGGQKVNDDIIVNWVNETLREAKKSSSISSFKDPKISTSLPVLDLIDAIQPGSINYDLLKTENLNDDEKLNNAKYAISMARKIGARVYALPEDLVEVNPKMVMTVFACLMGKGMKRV
Thioredoxin reductase 1, cytoplasmic (Homo sapiens), sequence (Q16881 whole entry): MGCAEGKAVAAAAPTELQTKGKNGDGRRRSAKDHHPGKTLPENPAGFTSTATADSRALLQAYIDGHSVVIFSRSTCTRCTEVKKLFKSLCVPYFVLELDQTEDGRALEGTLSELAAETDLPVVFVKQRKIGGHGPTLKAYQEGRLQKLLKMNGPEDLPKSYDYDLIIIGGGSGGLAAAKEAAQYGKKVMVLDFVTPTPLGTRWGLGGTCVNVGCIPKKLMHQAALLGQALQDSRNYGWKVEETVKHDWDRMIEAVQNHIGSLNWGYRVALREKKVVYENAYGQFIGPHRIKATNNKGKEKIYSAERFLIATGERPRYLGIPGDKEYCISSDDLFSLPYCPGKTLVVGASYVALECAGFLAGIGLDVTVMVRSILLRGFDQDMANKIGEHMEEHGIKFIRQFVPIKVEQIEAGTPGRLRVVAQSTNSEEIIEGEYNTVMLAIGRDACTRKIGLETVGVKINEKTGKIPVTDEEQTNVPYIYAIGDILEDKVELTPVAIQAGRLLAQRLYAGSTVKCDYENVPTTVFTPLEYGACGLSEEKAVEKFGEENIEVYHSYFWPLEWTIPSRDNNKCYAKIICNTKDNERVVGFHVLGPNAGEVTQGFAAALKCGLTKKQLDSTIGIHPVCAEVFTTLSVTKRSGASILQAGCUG

Activity [1]: Active | Activity (Plastin-2 (Homo sapiens)): Active | Activity [2]: Active | Activity [3]: Active | Activity [4]: Active | Activity [5]: Active | Activity [6]: Active | Activity [7]: Active | Activity [8]: Active | Activity [9]: Active | Activity [10]: Active | Activity [11]: Active | Activity [12]: Active | Activity [13]: Active | Activity [14]: Active | Activity [15]: Active | Activity [16]: Active | Activity [17]: Active | Activity [18]: Active | Activity [19]: Active | Activity [20]: Active | Activity (Filamin-B (Homo sapiens)): Active
SMILES: C=CC(=O)Nc1ccccc1Nc1nc(Nc2ccc(N3CCN(CCOCCOCCOCCNC(=O)CCCC[C@@H]4SC[C@@H]5NC(=O)N[C@@H]54)CC3)cc2)ncc1Cl
Activity (NCI-H23): Active

SMILES: C=CC(=O)Nc1ccccc1Nc1nc(Nc2ccc(N3CCN(C)CC3)cc2)ncc1Cl
inhibition [21]: -5.7% | inhibition [22]: -0.2%

SMILES: COc1cc(O)c2c(c1)/C=C/C[C@H](O)[C@H](O)C(=O)/C=C\C[C@H](C)OC2=O
inhibition [23]: -1.7% | Activity [24]: 0.75%
